Published values collected from several papers.
Protocols differ between the studies behind these lines.
Target: Serine/threonine-protein kinase 38 (STK38, Homo sapiens, UniProt Q15208)

SMILES	assay	test system	conditions	quantity	value
CC1(C)NC(=O)c2[nH]c3c(Cl)c(Cl)ccc3c2C1C#N (stereo not drawn)	thermal stability, DSF	–	10 µM	ΔTm	-0.1 °C
CC(C)(O)[C@H]1CC[C@H](Nc2ccc3ncc(-c4cccc(C(F)(F)F)c4)n3n2)CC1	enzyme activity, inhibitor	–	1 µM	remaining activity	96.7%
O=C(Nc1cnn(-c2csc(C(=O)NC3COC3)c2)c1)Nc1ccccc1Cl	enzyme activity, inhibitor	–	5 µM	remaining activity	99.2%
Cc1c(NC(=O)c2cc(C(N)=O)nc3cc(F)ccc23)c(C(F)(F)F)nn1Cc1ccc(C#N)cc1	cell-free assay, competition with immobilised ligand	–	1 µM	remaining binding	94%
Cn1c2c(Cl)c(Cl)ccc2c2cc(N)[nH]c(=O)c21	thermal stability, DSF	–	10 µM	ΔTm	-0.2 °C
CCN1CCN(Cc2ccc(NC(=O)c3ccc(C)c(Oc4ccnc5[nH]ccc45)c3)cc2C(F)(F)F)CC1	target engagement in cells, inhibitor, chemoproteomics	A-375	5 µM	inhibition	-0.846%
Cc1nc(Cc2cccc(C(F)(F)F)c2)sc1-c1ccc(C(N)=O)nc1	cell-free assay, competition with immobilised ligand	–	1 µM	remaining binding	81%
Cn1c2c(c3ccc(Cl)c(Cl)c31)C(C#N)C1(CCOCC1)NC2=O (stereo not drawn)	thermal stability, DSF	–	10 µM	ΔTm	0 °C
O=S(=O)(NC1CCC(c2cc(F)ccc2F)(S(=O)(=O)c2ccc(Cl)cc2)CC1)C(F)(F)F (stereo not drawn)	cell-free assay, competition with immobilised ligand	–	1 µM	remaining binding	100%
O=C1Nc2ccc(Cl)cc2C1=Cc1cc(Cl)c(O)c(Cl)c1	cell-free assay	–	0.5 µM	remaining signal	85.4%
Cn1c2c(c3ccc(Cl)c(Cl)c31)C(C#N)C1(CCNCC1)NC2=O (racemic)	thermal stability, DSF	–	10 µM	ΔTm	0.4 °C
C[C@H](c1ccnc(Nc2nc3ccc(-c4cc(N(C)C)ncn4)cc3[nH]2)c1)N1CCN(C(=O)CC(F)(F)F)CC1	cell-free assay, competition with immobilised ligand	–	0.1 µM	remaining binding	100%
COc1cc2c(N3CCN(C(=O)Nc4ccc(OC(C)C)cc4)CC3)ncnc2cc1OCCCN1CCCCC1	cell-free assay	–	0.5 µM	remaining signal	99.1%
CC/C(=N\NC(=O)NCc1cccc(O)c1)c1ccc(O)c(C)c1O	enzyme activity, inhibitor	–	0.1 µM	inhibition	18.8%
CCN1CCC2(CC1)NC(=O)c1c(c3ccc(Cl)c(Cl)c3n1C)C2C#N (racemic)	thermal stability, DSF	–	10 µM	ΔTm	0.1 °C
Cc1cc(NC(=O)c2cccc(S(F)(F)(F)(F)F)c2)cc(-n2ccn3nc(-c4cccnc4)cc23)c1	cell-free assay, competition with immobilised ligand	–	1 µM	remaining binding	92.3%
CN1CCC2(CC1)NC(=O)c1c(c3ccc(Cl)c(Cl)c3n1C)C2C#N (racemic)	thermal stability, DSF	–	10 µM	ΔTm	0 °C
CCC(=N\O)/C(C)=C/c1ccc(F)cc1	cell-free assay, competition with immobilised ligand	–	1 µM	remaining binding	94%
